Test results taken from ChEMBL document CHEMBL1144143, “Phenolic glycosides from Dirca palustris” (J Nat Prod, 1999).
Blank lines part the entries; values can stand above or below the compound they belong to. The source made the active and inactive calls. No cut-off for these calls is given here.

Tests used:
[1] = Antioxidation activity assessed as inhibition of peroxidation of liposome; type: physicochemical; conditions: artificial membrane
In short: (§1)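 Fe2+-initiated peroxidation of large unilamellar liposomes made from 1-stearoyl-2-linoleoyl-phosphocholine with the fluorescent probe 3-[p-(6-phenyl)-1,3,5-hexatrienyl]phenylpropionic acid. Liposomes were extruded through a 100 nm membrane. The assay used Chelex-treated HEPES buffer at pH 7.0 with NaCl, at 23 °C, with test agent in DMSO. Reaction was started with 20 µM FeCl2 (final). Fluorescence (excitation 384 nm) was read every 3 min for 21 min. Positive controls were at 10 µM final.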

[2] = biological target: T1, Prostaglandin G/H synthase 1 (Ovis aries) (UniProt P05979); test: Inhibition of sheep COX1 at 125 ug/mL
T1 sequence (whole entry): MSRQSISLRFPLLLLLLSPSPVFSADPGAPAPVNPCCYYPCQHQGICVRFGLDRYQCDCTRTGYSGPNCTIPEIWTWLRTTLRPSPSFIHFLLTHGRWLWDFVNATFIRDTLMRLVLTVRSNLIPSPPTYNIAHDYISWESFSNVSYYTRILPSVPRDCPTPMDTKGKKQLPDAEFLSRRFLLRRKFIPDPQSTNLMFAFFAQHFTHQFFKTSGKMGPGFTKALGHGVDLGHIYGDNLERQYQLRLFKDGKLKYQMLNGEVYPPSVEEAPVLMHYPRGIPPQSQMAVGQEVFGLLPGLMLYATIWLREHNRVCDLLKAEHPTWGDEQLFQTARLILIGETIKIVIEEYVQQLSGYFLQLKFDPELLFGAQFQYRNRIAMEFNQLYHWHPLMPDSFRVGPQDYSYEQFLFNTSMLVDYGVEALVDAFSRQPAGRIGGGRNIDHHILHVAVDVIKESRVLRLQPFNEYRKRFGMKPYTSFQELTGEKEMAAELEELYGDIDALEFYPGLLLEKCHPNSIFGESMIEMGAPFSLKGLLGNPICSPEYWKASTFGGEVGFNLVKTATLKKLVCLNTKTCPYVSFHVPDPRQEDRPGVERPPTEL
In short: (§2)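 COX-I. Initial rate of O2 uptake measured at 37 °C with an oxygen electrode. Mixture: 0.1 M Tris at pH 7.0, 1 mmol phenol, 85 µg hemoglobin and 100 µmol arachidonic acid. Compound was added in DMSO, with a DMSO-only control. Reaction was started with 5-25 µg microsomal protein. Results are expressed as % inhibition.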

[3] = Inhibition of insect cell COX2 at 125 ug/mL
In short: (§3)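 COX-II was an insect cell lysate preparation, diluted in Tris at pH 7.0 to about 1.5 mg protein/mL. O2 uptake was measured at 37 °C by oxygen electrode. Mixture: 0.1 M Tris at pH 7.0, phenol, hemoglobin and 100 µmol arachidonic acid. Compound was added in DMSO, and the reaction was started by adding enzyme protein.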

[4] = Antioxidation activity assessed as inhibition of peroxidation of liposome at 1.66 ug/mL; type: physicochemical; conditions: artificial membrane; in short: as §1
[5] = biological target: T1, Prostaglandin G/H synthase 1 (Ovis aries); conditions: 2.06 ug/mL
[6] = biological target: T1, Prostaglandin G/H synthase 1 (Ovis aries); test: Inhibition of sheep COX1 at 200 ug/mL; in short: as §2
[7] = Inhibition of insect cell COX2 at 200 ug/mL; in short: as §3
[8] = Antioxidation activity assessed as inhibition of peroxidation of liposome at 60 ug/mL; type: physicochemical; conditions: artificial membrane; in short: as §1
[9] = biological target: T1, Prostaglandin G/H synthase 1 (Ovis aries); conditions: 180 ug/mL
[10] = biological target: T1, Prostaglandin G/H synthase 1 (Ovis aries); test: Inhibition of sheep COX1; in short: as §2
[11] = Antioxidation activity assessed as inhibition of peroxidation of liposome at 4.31 ug/mL; type: physicochemical; conditions: artificial membrane; in short: as §1
[12] = Antioxidation activity assessed as inhibition of peroxidation of liposome at 1.80 ug/mL; type: physicochemical; conditions: artificial membrane
In short: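 Large unilamellar liposomes (100 nm extrusion) of 1-stearoyl-2-linoleoyl phosphatidylcholine carrying a phenylhexatrienyl-phenylpropionic acid fluorescent probe, in Chelex-treated HEPES pH 7.0 with NaCl. Test compound added in DMSO. Peroxidation started with FeCl2 (20 µM Fe2+ final) at 23 °C. Fluorescence (excitation 384 nm) read every 3 min for 21 min; the fall in relative intensity gives the peroxidation rate.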

[13] = Antioxidation activity assessed as inhibition of peroxidation of liposome at 2.20 ug/mL; type: physicochemical; conditions: artificial membrane; in short: as §1
[14] = biological target: T1, Prostaglandin G/H synthase 1 (Ovis aries); conditions: 2.52 ug/mL

Compound: CC(C)(C)c1cc(O)ccc1O [E319]
inhibition (INH) [4]: 90%

Compound: CC(=O)Oc1ccccc1C(=O)O
inhibition [9]: 52.1%

Compound: COc1ccc(-c2cc(=O)c3c(OC)cc(O[C@@H]4O[C@H](CO[C@H]5O[C@H](C)[C@@H](O)[C@H](O)[C@H]5O)[C@@H](O)[C@H](O)[C@H]4O)cc3o2)cc1OC
Activity [10]: inactive | Activity [7]: inactive | inhibition (INH) [8]: 67%

Compound: COc1ccc(O)c(C(C)(C)C)c1.COc1ccc(O)cc1C(C)(C)C [BUTYLATED HYDROXYANISOLE]
inhibition (INH) [12]: 91%

Compound: Cc1cc(C(C)(C)C)c(O)c(C(C)(C)C)c1 [BUTYLATED HYDROXYTOLUENE]
inhibition (INH) [13]: 81%

Compound: COc1ccc2cc([C@H](C)C(=O)O)ccc2c1
inhibition [14]: 58%

Compound: COc1ccc(-c2cc(=O)c3c(OC)cc(O[C@@H]4O[C@H](CO[C@H]5OC[C@@H](O)[C@H](O)[C@H]5O)[C@@H](O)[C@H](O)[C@H]4O)cc3o2)cc1OC
Activity [10]: inactive | Activity [7]: inactive | inhibition (INH) [8]: 98%

Compound: COc1ccc(-c2cc(=O)c3c(OC)cc(O[C@@H]4O[C@H](CO[C@H]5OC[C@@H](O)[C@H](O)[C@H]5O)[C@@H](O)[C@H](O)[C@H]4O)cc3o2)cc1
Activity [10]: inactive | Activity [7]: inactive | inhibition (INH) [8]: 78%

The next lines start with the values.

Activity [1]: Not Active | inhibition [2]: 9.2% | Activity [3]: inactive
Compound: COc1cc(/C=C/CO)c(OC)c(O[C@@H]2O[C@H](CO)[C@@H](O)[C@H](O)[C@H]2O)c1

inhibition [5]: 53.3%
Compound: CC(C)Cc1ccc(C(C)C(=O)O)cc1 (configuration not stated)

inhibition [6]: 12.5% | Activity [7]: inactive | inhibition (INH) [8]: 71%
Compound: COc1cc(O[C@@H]2O[C@H](CO[C@H]3OC[C@@H](O)[C@H](O)[C@H]3O)[C@@H](O)[C@H](O)[C@H]2O)cc2oc(-c3ccc(O)cc3)cc(=O)c12

inhibition (INH) [11]: 7%
Compound: VITAMIN E
